Measured values reported in ChEMBL document CHEMBL1909525, “Synthesis and anticonvulsant activity of novel 2,6-diketopiperazine derivatives. Part 1: perhydropyrrole[1,2-a]pyrazines” (Eur J Med Chem, 2011).
Calls of active or inactive are those of the source. No cut-off for these calls is given here.

Experiments:
[1] = species on record: Mus musculus; assay: Protective index, ratio of TD50 for albino Carworth Farms No.1 mouse to ED50 for albino Carworth Farms No.1 mouse by maximal electroshock-induced seizure test; type: functional
Procedure, shortened: (§1)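 Mouse quantification at the time of peak effect, compound given i.p. in 0.5% methylcellulose. Groups of at least eight mice received varied doses until at least two points fell between 100 and 0% response. PI = TD50/ED50 MES.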

[2] = test system: Mus musculus; assay: Anticonvulsant activity in albino Carworth Farms No.1 mouse assessed as protection against maximal electroshock-induced seizure at 30 mg/kg, ip after 0.5 hrs; type: functional, organism-based; set-up: dose 30 mg/kg
Procedure, shortened: (§2)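 Mouse MES test with compound given i.p. (30, 100 or 300 mg/kg) in 0.5% methylcellulose; tested at 0.5 and 4 h. Corneal stimulus of 50 mA at 60 Hz for 0.2 s, electrodes primed with 0.5% butacaine in 0.9% NaCl. Protection is abolition of hindlimb tonic extension; scored as protected/tested.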

[3] = Neurotoxicity in ip dosed albino Carworth Farms No.1 mouse assessed as motor impairment after 0.25 hrs by rotarod test; type: toxicity, organism-based; details: Carworth Farms No.1 (albino), in vivo; procedure, shortened: as §1
[4] = test system: Mus musculus; assay: Anticonvulsant activity in ip dosed albino Carworth Farms No.1 mouse assessed as time needs to show peak effect for protection against maximal electroshock-induced seizure; type: functional
[5] = test system: Mus musculus; assay: Anticonvulsant activity in albino Carworth Farms No.1 mouse assessed as protection against maximal electroshock-induced seizure at 300 mg/kg, ip after 4 hrs; type: functional, organism-based; set-up: dose 300 mg/kg; procedure, shortened: as §2
[6] = test system: Mus musculus; assay: Anticonvulsant activity in albino Carworth Farms No.1 mouse assessed as protection against maximal electroshock-induced seizure at 300 mg/kg, ip after 0.5 hrs; type: functional, organism-based; set-up: dose 300 mg/kg; procedure, shortened: as §2
[7] = test system: Rattus norvegicus; assay: Anticonvulsant activity in albino Sprague-Dawley rat assessed as protection against pilocarpine-induced status epilepticus at 600 mg/kg, ip measured after time from first stage 3 seizures; type: functional, organism-based; set-up: dose 600 mg/kg
Procedure, shortened: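 Male albino Sprague-Dawley rats (150–180 g) given compound i.p., then a pilocarpine challenge dose immediately (0 min) or 30 min after treatment. Outcome scored as protection or no protection from epileptic seizures, reported as number protected/number tested.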

[8] = test system: Mus musculus; assay: Anticonvulsant activity in albino Carworth Farms No.1 mouse assessed as protection against subcutaneous metrazol-induced seizure at 30 mg/kg, ip after 0.5 hrs; type: functional, organism-based; set-up: dose 30 mg/kg
Procedure, shortened: (§3)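 Mouse scMET test. Compound given i.p. (30, 100 or 300 mg/kg) in 0.5% methylcellulose. Pentylenetetrazole 85 mg/kg (CD97) given s.c. at 0.5 or 4 h, then mice observed for 30 min. Protection is absence of clonic spasms; scored as protected/tested.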

[9] = test system: Mus musculus; assay: Anticonvulsant activity in albino Carworth Farms No.1 mouse assessed as protection against subcutaneous metrazol-induced seizure at 100 mg/kg, ip after 4 hrs; type: functional, organism-based; set-up: dose 100 mg/kg; procedure, shortened: as §3
[10] = test system: Mus musculus; assay: Neurotoxicity in albino Carworth Farms No.1 mouse assessed as motor impairment at 30 mg/kg, ip after 0.5 hrs by rotarod test; type: toxicity, organism-based; set-up: dose 30 mg/kg, route intraperitoneal; details: in vivo
Procedure, shortened: (§4)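 Rotorod neurotoxicity in mice at 6 r.p.m. Compound given i.p. (30, 100, 300 mg/kg) in 0.5% methylcellulose; tested at 30 min and 4 h. Impairment is inability to keep equilibrium on the rod for a given time; scored as impaired/tested.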

[11] = test system: Mus musculus; assay: Anticonvulsant activity in albino Carworth Farms No.1 mouse assessed as protection against subcutaneous metrazol-induced seizure at 30 mg/kg, ip after 4 hrs; type: functional, organism-based; set-up: dose 30 mg/kg; procedure, shortened: as §3
[12] = test system: Mus musculus; assay: Anticonvulsant activity in ip dosed albino Carworth Farms No.1 mouse assessed as protection against maximal electroshock-induced seizure after 0.25 hrs; type: functional; details: albino Carworth Farms No.1, ip
Procedure, shortened: as §1, with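 “response. ED50 (MES, scMET) and TD50 (rotorod) with 95% CI by probit analysis (Finney).” for “response.”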

[13] = test system: Mus musculus; assay: Anticonvulsant activity in ip dosed albino Carworth Farms No.1 mouse assessed as protection against subcutaneous metrazol-induced seizure after 0.25 hrs; type: functional; details: albino Carworth Farms No.1, 0.25 h
Procedure, shortened: as §1, with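 “response. ED50 (MES, scMET) and TD50 (rotorod) with 95% CI by probit analysis (Finney).” for “response.”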

[14] = test system: Mus musculus; assay: Neurotoxicity in albino Carworth Farms No.1 mouse assessed as motor impairment at 100 mg/kg, ip after 0.5 hrs by rotarod test; type: toxicity, organism-based; set-up: dose 100 mg/kg, route intraperitoneal; details: in vivo; procedure, shortened: as §4
[15] = test system: Mus musculus; assay: Anticonvulsant activity in albino Carworth Farms No.1 mouse assessed as protection against subcutaneous metrazol-induced seizure at 100 mg/kg, ip after 0.5 hrs; type: functional, organism-based; set-up: dose 100 mg/kg; procedure, shortened: as §3
[16] = test system: Mus musculus; assay: Anticonvulsant activity in albino Carworth Farms No.1 mouse assessed as protection against subcutaneous metrazol-induced seizure at 300 mg/kg, ip after 0.5 hrs; type: functional, organism-based; set-up: dose 300 mg/kg; procedure, shortened: as §3
[17] = test system: Mus musculus; assay: Neurotoxicity in albino Carworth Farms No.1 mouse assessed as motor impairment at 300 mg/kg, ip after 4 hrs by rotarod test; type: toxicity, organism-based; set-up: dose 300 mg/kg, route intraperitoneal; details: in vivo; procedure, shortened: as §4
[18] = test system: Rattus norvegicus; assay: Toxicity in albino Sprague-Dawley rat pilocarpine-induced status epilepticus model assessed as change in body weight in protected rat at 600 mg/kg, ip measured after 24 hrs of time from first stage 3 seizures; type: organism-based; set-up: dose 600 mg/kg, route intraperitoneal; details: in vivo
Procedure, shortened: (§5)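 Pilocarpine-induced status prevention in male albino Sprague-Dawley rats (150–180 g). Compound given i.p. and followed by a pilocarpine challenge. Animals were sorted as protected or non-protected, and average body weight change (g) ± S.E.M. was recorded for each group.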

[19] = test system: Mus musculus; assay: Anticonvulsant activity in albino Carworth Farms No.1 mouse assessed as protection against maximal electroshock-induced seizure at 30 mg/kg, ip after 4 hrs; type: functional, organism-based; set-up: dose 30 mg/kg; procedure, shortened: as §2
[20] = test system: Mus musculus; assay: Neurotoxicity in albino Carworth Farms No.1 mouse assessed as motor impairment at 30 mg/kg, ip after 4 hrs by rotarod test; type: toxicity, organism-based; set-up: dose 30 mg/kg, route intraperitoneal; details: in vivo; procedure, shortened: as §4
[21] = test system: Mus musculus; assay: Anticonvulsant activity in albino Carworth Farms No.1 mouse assessed as protection against maximal electroshock-induced seizure at 100 mg/kg, ip after 0.5 hrs; type: functional, organism-based; set-up: dose 100 mg/kg; procedure, shortened: as §2
[22] = test system: Rattus norvegicus; assay: Toxicity in albino Sprague-Dawley rat pilocarpine-induced status epilepticus model assessed as change in body weight in non-protected rat at 600 mg/kg, ip measured after 24 hrs of time from first stage 3 seizures; type: organism-based; set-up: dose 600 mg/kg, route intraperitoneal; details: in vivo; procedure, shortened: as §5
[23] = test system: Mus musculus; assay: Anticonvulsant activity in albino Carworth Farms No.1 mouse assessed as protection against subcutaneous metrazol-induced seizure at 300 mg/kg, ip after 4 hrs; type: functional, organism-based; set-up: dose 300 mg/kg; procedure, shortened: as §3
[24] = test system: Mus musculus; assay: Neurotoxicity in albino Carworth Farms No.1 mouse assessed as motor impairment at 300 mg/kg, ip after 0.5 hrs by rotarod test; type: toxicity, organism-based; set-up: dose 300 mg/kg, route intraperitoneal; details: in vivo; procedure, shortened: as §4
[25] = test system: Mus musculus; assay: Anticonvulsant activity in albino Carworth Farms No.1 mouse assessed as protection against maximal electroshock-induced seizure at 100 mg/kg, ip after 4 hrs; type: functional, organism-based; set-up: dose 100 mg/kg; procedure, shortened: as §2
[26] = test system: Mus musculus; assay: Anticonvulsant activity in ip dosed albino Carworth Farms No.1 mouse assessed as protection against electric-current for 3 secs-induced seizure after 0.25 hrs by 6Hz minimal clonic seizure test; type: functional; details: albino Carworth Farms No.1, ip
[27] = test system: Mus musculus; assay: Anticonvulsant activity in albino Carworth Farms No.1 mouse assessed as protection against electric-current for 3 secs-induced seizure at 100 mg/kg, ip after 2 hrs by 6Hz minimal clonic seizure test; type: functional, organism-based; set-up: dose 100 mg/kg
Procedure, shortened: (§6)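 6 Hz psychomotor seizure test in mice. Compound given i.p. as a suspension in 0.5% methylcellulose. Corneal stimulation at 32 mA, 0.2-ms monopolar rectangular pulses at 6 Hz for 3 s, from a constant-current device. Tests run 0.25–4 h after dosing. A mouse counted as protected if it resumed normal exploratory behaviour within 10 s; scored as protected/tested.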

[28] = test system: Mus musculus; assay: Neurotoxicity in albino Carworth Farms No.1 mouse assessed as motor impairment at 100 mg/kg, ip after 4 hrs by rotarod test; type: toxicity, organism-based; set-up: dose 100 mg/kg, route intraperitoneal; details: in vivo; procedure, shortened: as §4
[29] = test system: Mus musculus; assay: Neurotoxicity in albino Carworth Farms No.1 mouse assessed as motor impairment at 100 mg/kg, ip after 0.25 hrs by rotarod test; type: toxicity, organism-based; set-up: dose 100 mg/kg, route intraperitoneal; details: in vivo
Procedure, shortened: (§7)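 Rotorod neurotoxicity in mice (18–25 g) following i.p. dosing of a suspension in 0.5% methylcellulose in water, tested at intervals between 0.25 and 4 h. Impairment was scored as failure to keep equilibrium on a 6 r.p.m. rod, reported as number impaired/number tested.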

[30] = test system: Mus musculus; assay: Anticonvulsant activity in albino Carworth Farms No.1 mouse assessed as protection against electric-current for 3 secs-induced seizure at 100 mg/kg, ip after 0.25 hrs by 6Hz minimal clonic seizure test; type: functional, organism-based; set-up: dose 100 mg/kg; procedure, shortened: as §6
[31] = test system: Mus musculus; assay: Anticonvulsant activity in albino Carworth Farms No.1 mouse assessed as protection against electric-current for 3 secs-induced seizure at 100 mg/kg, ip after 4 hrs by 6Hz minimal clonic seizure test; type: functional, organism-based; set-up: dose 100 mg/kg; procedure, shortened: as §6
[32] = test system: Mus musculus; assay: Anticonvulsant activity in ip dosed albino Carworth Farms No.1 mouse assessed as time needs to show peak effect for electric-current for 3 secs-induced seizure after 0.25 hrs by 6Hz minimal clonic seizure test; type: functional
[33] = test system: Mus musculus; assay: Neurotoxicity in albino Carworth Farms No.1 mouse assessed as motor impairment at 100 mg/kg, ip after 1 hr by rotarod test; type: toxicity, organism-based; set-up: dose 100 mg/kg, route intraperitoneal; details: in vivo; procedure, shortened: as §7
[34] = Neurotoxicity in ip dosed albino Carworth Farms No.1 mouse assessed as motor impairment after 0.5 hrs by rotarod test; type: toxicity, organism-based; details: Carworth Farms No.1 (albino), in vivo
Procedure, shortened: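 Rotorod test in mice (18–25 g) dosed i.p. with compound suspended in 0.5% methylcellulose in water. Tested 30 min after dosing. Impairment was scored as inability to keep equilibrium on a 6 r.p.m. rod. TD50 came from groups of ≥8 mice at the time of peak effect, with 95% confidence intervals by probit analysis (Finney method).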

[35] = test system: Mus musculus; assay: Neurotoxicity in albino Carworth Farms No.1 mouse assessed as motor impairment at 100 mg/kg, ip after 2 hrs by rotarod test; type: toxicity, organism-based; set-up: dose 100 mg/kg, route intraperitoneal; details: in vivo; procedure, shortened: as §7

Cl.O=C1[C@H](c2ccccc2)N2CCC[C@H]2C(=O)N1CCc1ccccc1
Ratio TD50/ED50 [1]: 2.2 | Activity [2]: inactive | TD50 at 0.25 h [3]: 178 mg/kg | Time [4]: 0.25 h | Activity [5]: Active | Activity [6]: Active | Activity [7]: inactive | Activity [8]: inactive | Activity [9]: inactive | Activity [10]: Non-toxic | Activity [11]: inactive | ED50 [12]: 80.6 mg/kg | ED50 [13]: > 200 mg/kg | Activity [14]: Non-toxic | Activity [15]: inactive | Activity [16]: inactive | Activity [17]: Non-toxic | Activity [18]: -10 g | Activity [19]: inactive | Activity [20]: Non-toxic | Activity [21]: Active | Activity [22]: -18.8 g | Activity [23]: inactive | Activity [24]: Non-toxic | Activity [25]: inactive

CCOC(=O)CN1C(=O)[C@H](c2ccccc2)N2CCC[C@H]2C1=O
ED50 [26]: 55.6 mg/kg | Activity [2]: inactive | Activity [27]: inactive | Activity [5]: Active | Activity [28]: Non-toxic | Activity [6]: Active | Activity [8]: inactive | Activity [9]: inactive | Activity [10]: Non-toxic | Activity [11]: inactive | Activity [29]: Non-toxic | Activity [14]: Non-toxic | Activity [30]: Active | Activity [15]: inactive | Activity [16]: inactive | Activity [17]: Non-toxic | Activity [31]: inactive | Time [32]: 0.25 h | Activity [19]: inactive | Activity [33]: Non-toxic | Activity [20]: Non-toxic | TD50 at 0.5 h [34]: 178 mg/kg | Activity [21]: Active | Activity [35]: Non-toxic | Activity [23]: inactive | Activity [24]: Toxic | Activity [25]: inactive
